ChEMBL document CHEMBL1135622, “Use of the Kohonen neural network for rapid screening of ex vivo anti-HIV activity of styrylquinolines” (J Med Chem, 2002)

Assays:
[1] = system: Human immunodeficiency virus 1; experiment: Cytotoxicity (C) and percentage of dead cells at 100 uM concentration.; assay type: functional
How it was run: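 CEM lymphocytes (RPMI-1640, 10% FCS) plated in triplicate and infected with cell-free HIV-1 NL4-3; virus removed after 2 h, drug at 100 µM added in DMSO in fresh medium for 72 h. Viability by MTT (7.5 mg/mL stock), 4 h at […], formazan dissolved in SDS/HCl, absorbance at 570 nm; value given as percentage of dead cells.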

[2] = system: Human immunodeficiency virus 1; experiment: Reduction of viral load in the cell supernatant.; assay type: functional, organism-based
[3] = system: Human immunodeficiency virus 1; experiment: Ex vivo activity against residual viruses (% of nontreated infected cells) in cell supernatant at 100 uM concentration.; assay type: functional
[4] = system: Human immunodeficiency virus 1; experiment: Inhibitory concentration against HIV-1 required for 50% reduction of viral load in the cell supernatant; Not reached.; assay type: functional, organism-based

Compound	Cytotoxicity [1]	IC50 [2]	RV [3]	NR [4]
O=C(O)c1ccc2ccc(/C=C/c3ccc(F)c(F)c3)nc2c1O	91%	30 µM	2%	
O=C(O)c1ccc2ccc(/C=C/c3cc(O)c(O)c(I)c3)nc2c1O	42%	6.8 µM	3%	
O=C(O)c1ccc2ccc(/C=C/c3ccco3)nc2c1O	0%		70%	Not reached
O=C(O)c1cccc2nc(/C=C/c3ccc(O)c(O)c3)ccc12	0%	50 µM	5%	
O=C(O)c1ccc2ccc(/C=C/c3ccc4c(c3)OCO4)nc2c1O	40%	10 µM	4%	
O=C(O)c1ccc2ccc(/C=C/c3ccsc3)nc2c1O	68%		0%	
COc1cc(/C=C/c2ccc3ccc(C(=O)O)cc3n2)ccc1O	30%	20 µM	17%	
O=C(O)c1ccc2ccc(/C=C/c3ccc(O)cc3)nc2c1O	50%	95 µM	26%	
O=C(O)c1ccc2ccc(/C=C/c3cc(O)cc(/C=C/c4ccc5ccc(C(=O)O)c(O)c5n4)c3)nc2c1O	0%		100%	Not reached
O=C(O)c1ccc2ccc(/C=C/c3ccccc3)nc2c1O	100%		0%	
O=C(O)c1cc(C(=O)O)c2ccc(/C=C/c3ccc(O)c(O)c3)nc2c1	0%	15 µM	5%	
O=C(O)c1ccc2ccc(/C=C/c3cc(O)cc(O)c3)nc2c1O	17%		55%	Not reached
Oc1ccc(/C=C/c2ccc3cccc(O)c3n2)cc1O	78%		1%	
COc1cc(/C=C/c2ccc3ccc(C(=O)O)c(O)c3n2)cc(OC)c1O	17%	9 µM	0%	
O=C(O)c1ccc2ccc(/C=C/c3cc(O)c(O)c(O)c3)nc2c1O	90%		0%	
Nc1ccc(/C=C/c2ccc3ccc(C(=O)O)c(O)c3n2)cc1	40%	50 µM	8%	
O=C(O)c1ccc2ccc(/C=C/c3ccc(O)cc3O)nc2c1O	26%	80 µM	42%	
COc1ccc(/C=C/c2ccc3ccc(C(=O)O)c(O)c3n2)cc1O	57%	54 µM	0%	
O=C(O)c1ccc2ccc(/C=C/c3cccnc3)nc2c1O	74%		74%	Not reached
O=C(O)c1ccc2nc(/C=C/c3ccc(O)c(O)c3)ccc2c1	0%	20 µM	4%	
O=C(O)c1cc(/C=C/c2ccc3ccc(C(=O)O)c(O)c3n2)ccc1O	0%	80 µM	24%	
O=C(O)c1cccc2ccc(/C=C/c3ccc(O)c(O)c3)nc12	0%	12 µM	0%	
O=C(O)c1ccc2ccc(/C=C/c3ccc([N+](=O)[O-])cc3)nc2c1O	74%		6%	
COc1cc(/C=C/c2ccc3ccc(C(=O)O)c(O)c3n2)cc(O)c1O	14%	12 µM	6%	
O=C(O)c1ccc2ccc(/C=C/c3ccc(CO)cc3)nc2c1O	17%	110 µM	55%	
O=C(O)c1ccc2ccc(/C=C/c3cc(Br)c(O)c(Br)c3)nc2c1O	8%	30 µM	13%	
COc1cc(/C=C/c2ccc3ccc(C(=O)O)c(O)c3n2)ccc1O	48%	3 µM	12%	
O=C(O)c1ccc2ccc(/C=C/c3ccc(O)c(O)c3)nc2c1O	70%	1.3 µM	0%	
CC(=O)Nc1ccc(/C=C/c2ccc3ccc(C(=O)O)c(O)c3n2)cc1	88%		0%	
